In ChEMBL document CHEMBL3259693, “Multitarget drug discovery for tuberculosis and other infectious diseases” (J Med Chem, 2014):
≈ marks a conversion by molar mass, not a printed value. Calls of active or inactive are those of the source. The calls are words filed in the database; no cut-off is given here.

Assays:
[1] = test system: Mycobacterium tuberculosis; test: microbe, parasite or virus in culture; type: functional; conditions: ATCC 27294
[2] = test system: Mycolicibacterium smegmatis; test: microbe, parasite or virus in culture; type: functional; conditions: ATCC 700084
Plasmodium falciparum = test: Antimicrobial activity against Plasmodium falciparum 3D7 by intraerythrocytic assay; type: functional, organism-based
MCF7 = test: Cytotoxicity against human MCF7 cells assessed as growth inhibition by MTT assay; type: cell-based
[3] = test system: Mycolicibacterium smegmatis; test: Inhibition of respiration in Mycobacterium smegmatis after 5 mins by methylene blue reduction assay in presence of NADH; type: functional, organism-based
[4] = test system: Mycolicibacterium smegmatis; test: Disruption of membrane potential in Mycobacterium smegmatis by DisC3(5) probe-based fluorescence spectrophotometry; type: functional, organism-based
[5] = Inhibition of Escherichia coli N-terminal strep-tagged MenA expressed in Escherichia coli C43 (DE3) assessed as demethylmenaquinone-3 formation after 30 mins by HPLC analysis
Escherichia coli [6] = test: Induction of collapse in deltapH in Escherichia coli inverted membrane vesicles by 31P NMR spectroscopy; type: functional, organism-based
[7] = test system: Mycolicibacterium smegmatis; test: Induction of collapse in deltapH in Mycobacterium smegmatis inverted membrane vesicles at 30 to 150 uM by 31P NMR spectroscopy; type: functional
Bacillus subtilis = test: Antimicrobial activity against Bacillus subtilis subsp. subtilis ATCC 6051 after 12 to 16 hrs by microbroth dilution method; type: functional, organism-based
Staphylococcus aureus = test: Antimicrobial activity against methicillin-resistant Staphylococcus aureus USA300; type: functional
Escherichia coli [8] = test: microbe, parasite or virus in culture; type: functional, organism-based; conditions: ATCC 29425, 3 h
Saccharomyces cerevisiae = test: Antimicrobial activity against Saccharomyces cerevisiae ATCC 208352 after 48 hrs by microbroth dilution method; type: functional, organism-based; conditions: ATCC 208352, 48 h
Candida albicans = test: Antimicrobial activity against Candida albicans CAI-4; type: functional, organism-based
[9] = Therapeutic index, ratio of IC50 for human MCF7 cells to IC50 for Plasmodium falciparum 3D7; type: cell-based; conditions: MCF7 cells versus Plasmodium falciparum 3D7, read-out: Ratio IC50
Escherichia coli [10] = test: Ratio of IC50 for Escherichia coli ATCC 29425 in presence of 10% fetal bovine serum to IC50 for Escherichia coli ATCC 29425; type: functional
How it was run: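 E. coli broth microdilution in LB. Culture was grown to OD600 ~0.4, diluted 500-fold, and exposed to compound from 0.3 mM, 2× serially diluted to 292 nM. Plates ran 3 h at 37 °C with or without 10% FBS. Viability was read by MTT at 570 nm, and IC50 was obtained by non-linear regression.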

[11] = target: T1, 4,4'-diapophytoene synthase (Staphylococcus aureus, UniProt A9JQL9); test: Inhibition of Staphylococcus aureus CrtM
T1 sequence (A9JQL9 whole entry): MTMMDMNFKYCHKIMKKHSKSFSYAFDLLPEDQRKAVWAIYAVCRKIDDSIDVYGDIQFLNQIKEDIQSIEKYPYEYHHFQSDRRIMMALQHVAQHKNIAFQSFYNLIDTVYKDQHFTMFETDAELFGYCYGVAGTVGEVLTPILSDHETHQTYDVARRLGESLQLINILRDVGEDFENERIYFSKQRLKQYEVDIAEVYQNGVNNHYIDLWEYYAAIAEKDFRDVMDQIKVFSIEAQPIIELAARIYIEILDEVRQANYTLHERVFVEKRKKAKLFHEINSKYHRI

Squalene synthase = target: T2, Squalene synthase (Homo sapiens, UniProt P37268); test: Inhibition of human SQS
T2 sequence (P37268 whole entry): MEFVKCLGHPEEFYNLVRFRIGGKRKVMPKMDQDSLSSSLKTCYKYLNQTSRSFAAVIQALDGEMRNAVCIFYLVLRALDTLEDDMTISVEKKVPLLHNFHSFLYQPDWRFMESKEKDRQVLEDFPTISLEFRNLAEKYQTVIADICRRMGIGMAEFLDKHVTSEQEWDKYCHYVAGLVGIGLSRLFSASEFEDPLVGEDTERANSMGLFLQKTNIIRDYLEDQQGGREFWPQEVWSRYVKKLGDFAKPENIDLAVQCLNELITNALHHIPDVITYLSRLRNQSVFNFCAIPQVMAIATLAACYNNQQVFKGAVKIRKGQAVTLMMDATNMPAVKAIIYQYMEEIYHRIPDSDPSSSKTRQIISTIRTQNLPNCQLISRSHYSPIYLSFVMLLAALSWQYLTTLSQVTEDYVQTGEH

[12] = Inhibition of Mycobacterium smegmatis MenA; set-up: species or system Mycolicibacterium smegmatis
[13] = Inhibition of Mycobacterium smegmatis MenG using radiolabeled S-adenosylmethionine as substrate after 1 hr by liquid scintillation counting analysis; set-up: species or system Mycolicibacterium smegmatis
[14] = Therapeutic index, ratio of IC50 for human MCF7 cells to MIC for Mycobacterium tuberculosis ATCC 27294; type: cell-based; conditions: MCF7 cells versus Mycobacterium tuberculosis ATCC 27294, read-out: TI
[15] = test system: Mycolicibacterium smegmatis; conditions: at 40 to 120 µM
[16] = test system: Mycobacterium tuberculosis; test: Antimicrobial activity against Mycobacterium tuberculosis after 7 to 21 days by microdilution method; type: functional
[17] = test system: Mycolicibacterium smegmatis; test: Antimicrobial activity against Mycobacterium smegmatis after 10 hrs; type: functional

Row | SMILES | MIC [1] [µM] | MIC [2] [µM] | IC50 (Plasmodium falciparum) [µM] | IC50 (MCF7) [µM] | IC50 [3] [µM] | IC50 [4] [µM] | IC50 [5] [µM] | IC50 (Escherichia coli [6]) [µM] | IC50 (Bacillus subtilis) [µM] | MIC (Staphylococcus aureus) [µM] | IC50 (Escherichia coli [8]) [µM] | IC50 (Saccharomyces cerevisiae) [µM] | IC50 (Candida albicans) [µM] | further results
1 | CC(C)=CCC/C(C)=C/CNC(=O)COC1C2CC3CC(C2)CC1C3 (stereo unspecified) | 2.2 (≈ 0.76 µg/mL) | 18 (≈ 6.22 µg/mL) | 18 | 35 | 330 | 150 | 5.8 | 12 |  |  |  |  |  | 
2 | N#CC(C#N)=NNc1cccc(Cl)c1 |  |  |  |  |  |  |  |  |  |  |  |  |  | Activity [7]: Active
3 | CC(C)=CCC/C(C)=C/COCC(=O)NC1C2CC3CC(C2)CC1C3 (stereo unspecified) | 34 (≈ 11.7 µg/mL) | 72 (≈ 24.9 µg/mL) | 11 | 27 | 280 | 150 | 16 | 7.4 | 49 |  |  |  |  | 
4 | CC(C)[C@@H]1NC(=O)[C@H](C)OC(=O)[C@@H](C(C)C)NC(=O)[C@@H](C(C)C)OC(=O)[C@H](C(C)C)NC(=O)[C@H](C)OC(=O)[C@@H](C(C)C)NC(=O)[C@@H](C(C)C)OC(=O)[C@H](C(C)C)NC(=O)[C@H](C)OC(=O)[C@@H](C(C)C)NC(=O)[C@@H](C(C)C)OC1=O |  |  |  |  |  |  |  |  |  |  |  |  |  | Activity [7]: inactive
5 | CC(C)=CCC/C(C)=C/C[N+](C)(C)CCOC1C2CC3CC(C2)CC1C3 (stereo unspecified) | 1.6 | 24 | 0.16 | 6.5 | 0.5 | 51 | 1 | 18 | 8.6 | 16 | 76 | 31 | 37 | 
6 | CC(C)=CCC/C(C)=C/COCCOC1C2CC3CC(C2)CC1C3 (stereo unspecified) |  | 150 (≈ 49.9 µg/mL) | 24 | 220 | 600 | 150 | 4.2 | 15 |  |  |  |  |  | 
7 | CO[C@@H]1C[C@@H](C[C@H]2CC[C@H](C)[C@H]([C@@H](C)C(=O)O)O2)O[C@]2(O[C@](C)([C@H]3CC[C@@](C)([C@@H]4O[C@@H]([C@H]5O[C@@](O)(CO)[C@H](C)C[C@@H]5C)C[C@@H]4C)O3)C[C@H]2C)[C@@H]1C |  |  |  |  |  |  |  |  |  |  |  |  |  | Activity [7]: Active
8 | CC(C)=CCC/C(C)=C/CNCCOC1C2CC3CC(C2)CC1C3 (stereo unspecified) | 0.06 (≈ 0.0199 µg/mL) | 4.8 (≈ 1.59 µg/mL) | 2.4 | 30 | 0.5 | 31 | 0.4 | 0.8 | 48 | 24 (≈ 7.96 µg/mL) | 8.5 | 5.4 | 36 | selectivity ratio [9]: 40; Ratio IC50 (Escherichia coli [10]): 1.6; IC50 [11]: 100 µM; IC50 (Squalene synthase): 100 µM; IC50 [12]: 4 µM; IC50 [13]: 15 µM; selectivity ratio [14]: 900; inhibition [15]: Active
9 | CC(C)=CCC/C(C)=C/CNCCOc1cccc2ccccc12 | 19 (≈ 6.15 µg/mL) | 37 (≈ 12 µg/mL) |  | 22 | 140 | 130 | 3.3 | 7.1 | 7.4 | 25 (≈ 8.09 µg/mL) | 46 | 11 | 37 | 
10 | CC(C)=CCC/C(C)=C/CNCCOC(C)(C)C | 24 (≈ 6.08 µg/mL) | 198 (≈ 50.2 µg/mL) | 13 | 178 | 9500 | 150 | 4.6 | 4.7 |  |  |  | 174 |  | 
11 | CC(C)=CCC/C(C)=C/CNCCOc1ccccc1 | 23 (≈ 6.29 µg/mL) | 44 (≈ 12 µg/mL) | 51 | 23 | 2500 |  | 4.6 |  | 62 | 117 (≈ 32 µg/mL) | 220 | 11 | 74 | 
12 | CC(C)=CCC/C(C)=C/COCCNC1C2CC3CC(C2)CC1C3 (stereo unspecified) | 0.57 (≈ 0.189 µg/mL) | 19 (≈ 6.3 µg/mL) | 2.8 | 338 | 36 | 78 | 1.8 | 1 |  |  | 13 |  |  | IC50 [11]: 100 µM; IC50 (Squalene synthase): 100 µM
13 | CC(C)=CCC/C(C)=C/CNCCCOC1C2CC3CC(C2)CC1C3 (stereo unspecified) | 4.6 (≈ 1.59 µg/mL) | 18 (≈ 6.22 µg/mL) | 2.4 | 9.8 | 4.8 | 50 | 1.9 | 1.1 | 8.7 | 23 (≈ 7.95 µg/mL) | 6.7 | 7.8 | 19 | 
14 | CC(C)=CCC/C(C)=C/CNCCO[C@@H]1C[C@@H]2CC[C@@]1(C)C2(C)C | 0.15 (≈ 0.05 µg/mL) | 4.8 (≈ 1.6 µg/mL) |  | 3.9 | 0.3 | 44 | 3.2 | 0.8 | 5.4 | 24 (≈ 8.01 µg/mL) | 36 | 2.7 | 19 | Ratio IC50 (Escherichia coli [10]): 1.6; IC50 [12]: 8 µM; IC50 [13]: 5.7 µM; EC50 [4]: 15 µg/mL (≈ 45 µM); Activity [7]: Active
15 | CC[C@@H](CO)NCCN[C@@H](CC)CO [ETHAMBUTOL] |  |  |  |  |  |  |  |  |  |  |  |  |  | MIC [16]: 9.8 µM (≈ 2 µg/mL); MIC [17]: 4.9 µM (≈ 1 µg/mL)
